According to ChEMBL document CHEMBL3856258, “Phosphonate-based irreversible inhibitors of human γ-glutamyl transpeptidase (GGT). GGsTop is a non-toxic and highly selective inhibitor with critical electrostatic interaction with an active-site residue Lys562 for enhanced inhibitory activity” (Bioorg Med Chem, 2016):
Activity calls are given as the source filed them. The rule behind the calls is not given here.

Legend:
Salmonella typhimurium [1] = test: Genotoxicity in Salmonella typhimurium TA100 assessed as number of revertant colonies per plate at 1667 ug/plate after 20 mins in absence of S9 fraction by Ames test (reference value: 123); format: toxicity, organism-based; settings: salmonella enterica subsp. enterica serovar typhimurium
Salmonella typhimurium [2] = test: Genotoxicity in Salmonella typhimurium TA1535 assessed as number of revertant colonies per plate at 61.7 ug/plate after 20 mins in presence of S9 fraction by Ames test (reference value: 13); format: toxicity, organism-based; settings: salmonella enterica subsp. enterica serovar typhimurium
[3] = Cytotoxicity against CHL cells assessed as chromatid gap at 825 ug/ml after 24 hrs by Giemsa-staining-based microscopic analysis; format: toxicity, cell-based, Cricetulus griseus; settings: chinese hamster
[4] = Cytotoxicity against CHL cells assessed as growth rate at 2.16 ug/ml preincubated for 6 hrs followed by 18 hrs incubation in fresh medium in presence of S9 fraction by MTT assay relative to control; format: toxicity, cell-based, Cricetulus griseus; settings: chinese hamster, read-out: Activity
[5] = Cytotoxicity against CHL cells assessed as growth rate at 3300 ug/ml preincubated for 6 hrs followed by 18 hrs incubation in fresh medium in absence of S9 fraction by MTT assay relative to control; format: toxicity, cell-based, Cricetulus griseus; settings: chinese hamster, read-out: Activity
Salmonella typhimurium [6] = test: Genotoxicity in Salmonella typhimurium TA98 assessed as number of revertant colonies per plate at 185 ug/plate after 20 mins in presence of S9 fraction by Ames test (reference value: 26); format: toxicity, organism-based; settings: salmonella enterica subsp. enterica serovar typhimurium
Salmonella typhimurium [7] = test: Genotoxicity in Salmonella typhimurium TA1537 assessed as number of revertant colonies per plate at 61.7 ug/plate after 20 mins in presence of S9 fraction by Ames test (reference value: 15); format: toxicity, organism-based; settings: salmonella enterica subsp. enterica serovar typhimurium
Salmonella typhimurium [8] = test: Genotoxicity in Salmonella typhimurium TA1537 assessed as number of revertant colonies per plate at 556 ug/plate after 20 mins in absence of S9 fraction by Ames test (reference value: 9); format: toxicity, organism-based; settings: salmonella enterica subsp. enterica serovar typhimurium
Salmonella typhimurium [9] = test: Genotoxicity in Salmonella typhimurium TA100 assessed as number of revertant colonies per plate at 1667 ug/plate after 20 mins in presence of S9 fraction by Ames test (reference value: 142); format: toxicity, organism-based; settings: salmonella enterica subsp. enterica serovar typhimurium
Salmonella typhimurium [10] = test: Genotoxicity in Salmonella typhimurium TA98 assessed as number of revertant colonies per plate at […] ug/plate after 20 mins in presence of S9 fraction by Ames test (reference value: 26); format: toxicity, organism-based; settings: salmonella enterica subsp. enterica serovar typhimurium
[11] = Cytotoxicity against CHL cells assessed as number of cells with numerical aberrations at 1650 ug/ml preincubated for 6 hrs followed by 18 hrs incubation in fresh medium in presence of S9 fraction by Giemsa staining-based microscopic analysis relative to control; format: toxicity, cell-based, Cricetulus griseus; settings: chinese hamster
Salmonella typhimurium [12] = test: Genotoxicity in Salmonella typhimurium TA98 assessed as number of revertant colonies per plate at 5000 ug/plate after 20 mins in absence of S9 fraction by Ames test (reference value: 21); format: toxicity, organism-based; settings: salmonella enterica subsp. enterica serovar typhimurium
Salmonella typhimurium [13] = test: Genotoxicity in Salmonella typhimurium TA100 assessed as number of revertant colonies per plate at 5000 ug/plate after 20 mins in absence of S9 fraction by Ames test (reference value: 123); format: toxicity, organism-based; settings: salmonella enterica subsp. enterica serovar typhimurium
[14] = Cytotoxicity against CHL cells assessed as growth rate at 5.41 ug/ml preincubated for 6 hrs followed by 18 hrs incubation in fresh medium in absence of S9 fraction by MTT assay relative to control; format: toxicity, cell-based, Cricetulus griseus; settings: chinese hamster, read-out: Activity
[15] = Cytotoxicity against CHL cells assessed as growth rate at 13.5 ug/ml preincubated for 6 hrs followed by 18 hrs incubation in fresh medium in presence of S9 fraction by MTT assay relative to control; format: toxicity, cell-based, Cricetulus griseus; settings: chinese hamster, read-out: Activity
[16] = tested on: Gamma-glutamyltranspeptidase 1 (Homo sapiens); test: Inhibition of human wild-type N-terminal truncated GGT expressed in baculovirus infected High Five cells at 1 mM using gamma-Glu-PNA as substrate after 1 min by spectrophotometric method; settings: BTI-TN-5B1-4
[17] = Cytotoxicity against CHL cells assessed as chromatid gap at 825 ug/ml preincubated for 6 hrs followed by 18 hrs incubation in fresh medium in presence of S9 fraction by Giemsa-staining-based microscopic analysis; format: toxicity, cell-based, Cricetulus griseus; settings: chinese hamster
[18] = Cytotoxicity against CHL cells assessed as growth rate at 5.41 ug/ml after 24 hrs in absence of S9 fraction by MTT assay relative to control; format: toxicity, cell-based, Cricetulus griseus; settings: chinese hamster, read-out: Activity
[19] = Hydrolytic stability of compound in D2O at pH 1 to 2 by 31P NMR spectroscopy; format: physicochemical; settings: buffer
Rattus norvegicus = species: Rattus norvegicus; test: Cytotoxicity against Wistar rat […] assessed as morphological change up to 1 mM after 24 hrs by inverted microscopic analysis; format: toxicity
Summary of the method: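 Hepatic stellate cells isolated from male Wistar rats (300–350 g), identified by star-like shape and vitamin A autofluorescence, purity >95%. Plated at 5 × 10^5 cells/ml in DMEM with 10% FBS for 2 days, then kept serum-free 24 h at 37 °C. Exposed 24 h to 0, 10, 100 or 1000 µM in DMEM. Morphology checked by inverted microscopy.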

Salmonella typhimurium [20] = test: Genotoxicity in Salmonella typhimurium TA1537 assessed as number of revertant colonies per plate at 185 ug/plate after 20 mins in presence of S9 fraction by Ames test (reference value: 15); format: toxicity, organism-based; settings: salmonella enterica subsp. enterica serovar typhimurium
Escherichia coli K-12 = test: Irreversible inhibition of Escherichia coli K-12 SH642 GGT using gamma-Glu-AMC as substrate assessed as association rate constant by […] analysis
Summary of the method: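 GGT was purified from the periplasmic fraction of recombinant E. coli K-12 SH642. Hydrolytic activity was followed with γ-Glu-AMC as substrate. Irreversible inactivation was expressed as kon, the second-order rate constant for the inhibitor–enzyme reaction.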

[21] = Cytotoxicity against CHL cells assessed as structural aberrations at 1650 ug/ml after 24 hrs by Giemsa-staining-based microscopic analysis; format: toxicity, cell-based, Cricetulus griseus; settings: chinese hamster
Escherichia coli [22] = test: Genotoxicity in Escherichia coli WP2uvrA assessed as number of revertant colonies per plate at 61.7 ug/plate after 20 mins in presence of S9 fraction by Ames test (reference value: 26); format: toxicity; settings: s9, 20 min
[23] = tested on: Glutathione hydrolase 1 proenzyme (Homo sapiens), P19440 [K562S]; test: Inhibition of human GGT K562S mutant expressed in baculovirus infected High Five cells assessed as residual activity up to 1 mM using gamma-Glu-PNA as substrate after 5 mins by spectrophotometric method relative to control; settings: BTI-TN-5B1-4
Sequence of Glutathione hydrolase 1 proenzyme (Homo sapiens), P19440 [K562S] (P19440 whole entry K562S, the tested form may be a part): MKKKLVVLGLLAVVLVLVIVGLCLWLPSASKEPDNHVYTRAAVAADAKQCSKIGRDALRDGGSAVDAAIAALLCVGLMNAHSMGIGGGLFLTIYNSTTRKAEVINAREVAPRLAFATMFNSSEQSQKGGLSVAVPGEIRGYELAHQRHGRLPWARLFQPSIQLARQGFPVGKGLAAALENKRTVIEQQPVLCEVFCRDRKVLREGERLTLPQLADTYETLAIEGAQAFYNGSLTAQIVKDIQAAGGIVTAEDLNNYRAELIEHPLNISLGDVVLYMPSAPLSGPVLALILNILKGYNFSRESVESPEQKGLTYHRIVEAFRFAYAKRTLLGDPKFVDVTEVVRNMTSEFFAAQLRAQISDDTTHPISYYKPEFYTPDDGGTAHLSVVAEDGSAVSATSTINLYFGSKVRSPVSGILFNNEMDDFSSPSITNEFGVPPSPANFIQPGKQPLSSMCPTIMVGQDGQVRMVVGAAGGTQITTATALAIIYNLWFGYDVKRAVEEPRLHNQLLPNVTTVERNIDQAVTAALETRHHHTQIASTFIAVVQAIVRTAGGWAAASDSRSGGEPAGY
Summary of the method: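 Soluble N-terminal-truncated (Δ1–27) GGT was secreted by baculovirus-infected High Five cells (4 d, 27 °C) and purified from the medium on Con A and Q Sepharose. Activity was measured in 100 mM Tris-HCl pH 8.0 with 1 mM γ-Glu-PNA and 20 mM Gly-Gly at 37 °C, reading p-nitroaniline release continuously at 410 nm.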

Escherichia coli [24] = test: Genotoxicity in Escherichia coli WP2uvrA assessed as number of revertant colonies per plate at 1667 ug/plate after 20 mins in absence of S9 fraction by Ames test (reference value: 24); format: toxicity; settings: s9, 20 min
Salmonella typhimurium [25] = test: Genotoxicity in Salmonella typhimurium TA1535 assessed as number of revertant colonies per plate at 1667 ug/plate after 20 mins in absence of S9 fraction by Ames test (reference value: 15); format: toxicity, organism-based; settings: salmonella enterica subsp. enterica serovar typhimurium
[26] = Hydrolytic stability of the compound in D2O assessed as formation of monomethyl phosphonate and phenol at 23 degC up to 28 days by 31P NMR spectroscopy; format: physicochemical; settings: 672 h
Salmonella typhimurium [27] = test: Genotoxicity in Salmonella typhimurium TA98 assessed as number of revertant colonies per plate at 1667 ug/plate after 20 mins in presence of S9 fraction by Ames test (reference value: 26); format: toxicity, organism-based; settings: salmonella enterica subsp. enterica serovar typhimurium

## COP(=O)(CCC(N)C(=O)O)Oc1cccc(CC(=O)O)c1 (centres undefined)
Salmonella typhimurium [1]
  Activity: 131
Salmonella typhimurium [2]
  Activity: 9
[3]
  Activity: 0%
[4]
  viability at 18 h, 2.16 ug/ml: 101%
[5]
  viability at 18 h, 3300 ug/ml: 97.1%
Salmonella typhimurium [6]
  Activity: 34
Salmonella typhimurium [7]
  Activity: 17
Salmonella typhimurium [8]
  Activity: 11
Salmonella typhimurium [9]
  Activity: 131
Salmonella typhimurium [10]
  Activity: 25
[11]
  Activity: 0%
Salmonella typhimurium [12]
  Activity: 24
Salmonella typhimurium [13]
  Activity: 123
[14]
  viability at 18 h, 5.41 ug/ml: 103%
[15]
  viability at 18 h, 13.5 ug/ml: 103%
[16]
  inhibition: Active
[17]
  Activity: 0%
[18]
  viability at 24 h, 5.41 ug/ml: 105%
[19]
  Stability: Stable
Rattus norvegicus
  Activity: Non-Toxic
Salmonella typhimurium [20]
  Activity: 12
Escherichia coli K-12
  K: 150 M⁻¹ s⁻¹
[21]
  Activity: 1%
Escherichia coli [22]
  Activity: 28
[23]
  Activity: > 80%
Escherichia coli [24]
  Activity: 29
Salmonella typhimurium [25]
  Activity: 11
[26]
  Stability: Stable
Salmonella typhimurium [27]
  Activity: 29
